# SIAE inh = human SIAE inhibitors, primary screen, biochemical, fluorescence polarization, FP-Rh probe, 1536-well HTS; SIAE FP-Rh probe binding; AID 1053197, 2014; 0.69% of 370,000 active; inhibition, % at 9.66 µM; Sialate O-acetylesterase (Homo sapiens), Q9HAT2;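 active = inhibition above a cutoff: mean of compounds within the control limits plus 3 SD of those, cut at about 17% in these data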;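 also: 0% = plate median of compound wells and 100% = probe without SIAE protein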
# mABHD4 FP = ABHD4 inhibitors, primary screen, biochemical, fluorescence polarization, mouse. (Lyso)-N-acylphosphatidylethanolamine lipase (Mus musculus), Q8VD66. purified mABHD4, FP-Rh probe fluorescence polarization. 0.54% of 370,000 active. inhibition, % at 8.92 µM. AID 720543, 2013;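 active = inhibition exceeding the mean over every tested compound plus 3 SD, cut at about 30% in these data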;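 also: 0% = plate median of compound wells and 100% = S159A mutant with DMSO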
#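 Doses – 8.92 µM, single dose · Material – wild-type mouse ABHD4 protein · Replication – single well per compound (singlicate) · Measure – percent inhibition of probe binding, normalized to plate controls · Schedule – 45 min compound pre-incubation plus 60 min probe step, 25 °C · Detection – fluorescence polarization with parallel and perpendicular emission, 525/598 nm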
# HTRA1 inh = HTRA1 serine protease inhibitors, primary screen, biochemical, fluorescence polarization, HTS | inhibition, % at 5.96 µM | recombinant HTRA1, FP-rhodamine activity-based probe | Q92743 | AID 504803, 2011 | 0.5% of 340,000 active; in the data active = inhibition above about 36%;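 also: 0% = enzyme with DMSO and 100% = wells lacking enzyme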
# Target sequence (Q92743 whole entry, looked up): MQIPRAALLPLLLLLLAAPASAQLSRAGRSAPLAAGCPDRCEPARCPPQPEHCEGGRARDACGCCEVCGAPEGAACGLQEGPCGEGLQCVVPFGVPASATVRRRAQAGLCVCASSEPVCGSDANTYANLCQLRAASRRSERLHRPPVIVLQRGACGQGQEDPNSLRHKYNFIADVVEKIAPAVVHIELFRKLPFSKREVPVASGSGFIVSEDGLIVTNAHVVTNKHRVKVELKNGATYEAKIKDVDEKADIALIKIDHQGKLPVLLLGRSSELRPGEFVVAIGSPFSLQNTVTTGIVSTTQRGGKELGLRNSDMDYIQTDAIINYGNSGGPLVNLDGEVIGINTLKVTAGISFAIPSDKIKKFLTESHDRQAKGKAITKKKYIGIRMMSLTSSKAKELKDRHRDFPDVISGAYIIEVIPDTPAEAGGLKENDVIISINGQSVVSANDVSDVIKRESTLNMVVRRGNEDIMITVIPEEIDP
# RBBP9 inh = human RBBP9 inhibitors, primary screen, biochemical, fluorescence polarization, FP-Rh probe, HTS. Serine hydrolase RBBP9 (Homo sapiens), O75884. recombinant RBBP9. inhibition, % at 7.94 µM. 0.2% of 220,000 active. AID 1515, 2009;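 active = inhibition above the campaign mean of all tested compounds plus 3 SD, cut at about 14% in these data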;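 also: plate controls were DMSO wells with RBBP9 for no effect and wells lacking RBBP9 protein for full effect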
#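 Test system – recombinant human RBBP9 · Input – RBBP9 2.5 µM in dispensing solution, pre-mixing · Medium – Tris buffer pH 8.0, NaCl, Pluronic · Schedule – preincubation 30 min plus labeling 45 min at 25 °C · Measured by – fluorescence polarization · Measure – % inhibition · Controls – DMSO and no-protein wells · Replicates – one well per compound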
# SIAE inh conf = human SIAE inhibitors, retest, confirmation, biochemical, fluorescence polarization, FP-Rh probe, triplicate. shares compounds with SIAE inh. 13% of 2,300 active. inhibition, % at 9.66 µM. SIAE FP-Rh activity-based probe;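 active = mean inhibition of the replicates above the hit cutoff set in the primary screen, cut at about 17% in these data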;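 also: 0% = SIAE with DMSO and probe and 100% = probe without SIAE; inhibitors lower polarization as more probe stays unbound to SIAE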
# Numbers without * were called inactive; / = no result shown. This is a sample that favours compounds with a hit; in the whole collection about 1.4% have one here.
SMILES,SIAE inh,mABHD4 FP,HTRA1 inh,RBBP9 inh,SIAE inh conf
COc1ccc2oc(=O)c(-c3csc(Nc4cccc(O)c4)n3)cc2c1,39*,11,-7,1,-5
COc1ccc(OC)c(CN2C(=O)CSCC2(C)c2nnnn2C2CCCC2)c1 (configuration not stated),1,1,/,/,/
COc1cccc(/C=N/Nc2nc3ccccc3[nH]2)c1O,17*,21,14,-1,1
Cc1[nH]c2ccccc2c1CC(=O)Nc1ccc(Nc2cccnc2)c(-c2ccc(Cl)c(Cl)c2)c1,15,22,/,/,/
CC(C)C(=O)NC(c1cccc([N+](=O)[O-])c1)c1c(O)ccc2ccccc12 (configuration not stated),-1,-3,-2,-5,/
COC(=O)c1sc(N/N=C/c2ccc(C(C)C)cc2)nc1C,23*,4,8,/,7
Cn1ncc(Cl)c1C(=O)N1CCC(Cc2ccccc2)CC1,-6,-14,-1,/,/
CC1=C(C(=O)N2CCCCCC2)CC(CC(=O)NC2CCCC2)C(=O)N1Cc1ccccc1 (configuration not stated),-2,5,/,/,/
O=C(Oc1cccc(-n2cnnn2)c1)C1CCCCC1,23*,-2,-3,0,17*
COc1ccc(C(=O)NCCn2ccc3ccccc32)cc1OC,22*,2,-6,-10,0
CN(C)c1ccc(NC(=O)CSc2nc(N)c(C(=O)Nc3ccc(N(C)C)cc3)s2)cc1,20*,4,5,11,9
COc1cc(CNc2cc(C)ccc2C)cc(OC)c1OC,24*,-5,3,3,0
CCOc1cc(C(=O)OC(C(=O)NC(=O)NC)c2ccccc2)ccc1OCC(=O)N1CCOCC1 (configuration not stated),-3,-15,11,/,/
NS(=O)(=O)c1ccc(N/N=C/c2cn(-c3ccccc3)nc2-c2cccs2)cc1,23*,-14,-20,-2,3
O=S1(=O)c2ccc(Br)cc2OC[C@@H](Cc2ccccc2)N1Cc1cn(CCC2OCCCO2)nn1,-1,3,/,/,/
COc1cc(OC)cc(C2=Cc3ccc(OC)cc3C(CC(C)=O)N2c2ccc(C#CCCO)cc2)c1 (configuration not stated),6,-8,/,/,/
CC(C)[C@H](CO)NC(=O)[C@H]1O[C@@H](n2ccc(=O)[nH]c2=O)[C@H](O)[C@@H]1O,70*,-3,/,/,55*
Cc1ccccc1NS(=O)(=O)c1ccc2c(c1)CCC(=O)N2,2,1,/,/,/
COc1ccc2[nH]c(O)c(N=NC(=O)Cc3cccs3)c2c1,18*,20,9,9,11
COc1ccc(S(=O)(=O)Nc2noc3ccccc23)cc1,-4,7,2,/,/
Cc1ccc(C(=O)N2CC=C(c3ccccc3)CC2)s1,19*,1,-13,/,0
CCOC(=O)C1=C(C(=O)OCC)C2N(Cc3ccc(C#N)cc3)c3ccccc3[C@@]23C[C@@H](C(=O)OC)N(S(=O)(=O)c2ccc(C#N)cc2)C3=N1 (some centres not stated),-2,3,/,/,/
CN(C)c1ccc(C(CNC(=O)c2ccc(C#N)cc2)c2c[nH]c3ccccc23)cc1 (configuration not stated),24*,-1,17,-5,7
CCOc1ccc(OCCC(=O)OCC(=O)NC2CCCC2)cc1,-1,5,-1,/,/
O=C(NCc1cccnc1)c1csc([C@@H]2O[C@H](CO)[C@H](O)[C@H](O)[C@H]2O)n1,-1,-3,/,/,/
SMILES,SIAE inh,mABHD4 FP,HTRA1 inh,RBBP9 inh,SIAE inh conf
CCCCCCCCN1C(=O)[C@@H](CC(=O)N2CCCCC2)C[C@@]2(C(=O)OC)C1=C[C@H](C1CCCC1)O[C@@H]2C,10,-2,/,/,/
COc1ccc(OC)c(C=NNC(=O)c2ccccc2NS(=O)(=O)c2cccs2)c1,9,3,-4,/,/
Nc1ncnc2c1ncn2[C@@H]1O[C@H](C(=O)N[C@@H](CCc2ccccc2)C(=O)N2CCN(CC(=O)N3CCCC3)CC2)[C@@H](O)[C@H]1O,29*,6,/,/,121*
O=C(C1CCN(c2nc(-c3ccc(Br)cc3)cs2)CC1)N1CCNCC1,6,8,/,/,/
CCOC(=O)N/N=C/c1ccc(N(CC)CC)cc1O,18*,7,0,1,-2
CCOC(=O)[C@]12CCCC=C1N(Cc1ccc(OC)cc1)C(=O)[C@@H]2CC(=O)NCCCN1CCCC1=O,0,7,/,/,/
CCC(CCC(=O)Nc1cccc([N+](=O)[O-])c1)C(=O)O (configuration not stated),23*,2,-3,-3,4
Cc1ccc(S(=O)(=O)N2CCN(c3ccccc3)CC2)c(C)c1,22*,2,-8,/,5

# Source: PubChem BioAssay (The Scripps Research Institute Molecular Screening Center)
